The text below walks through data of the array DNA melting data of Ke et al. (doi:10.1101/2024.01.08.574731).

Data set [1] in a line: folding enthalpy; higher = less favourable; fluorescence melt of hairpins on a sequencing array, two-state fit. The settings on record: sodium 0.088 M. In short, it runs like this:
(§1)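 Melting temperature and folding enthalpy were obtained by bootstrapped two-state fitting. Fits used Cy3 fluorescence of library hairpins with annealed Cy3 and quencher oligos on a sequenced MiSeq flow cell, imaged in 50 mM Na-HEPES pH 8.0, 25 mM NaCl in 2.5 °C steps up to 60 °C and normalised to pre-quench Cy3 and control constructs. Four replicates were combined by inverse-variance weighting, and fitted temperatures were raised by 9.35 °C to match UV melts.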

Data set [2] can be described thus: melting temperature; fluorescence melt of hairpins on a sequencing array, two-state fit, raised by 9.35 °C to match UV melts. The settings on record: sodium 0.088 M. In short, it runs like this:
as §1

Regarding GCACGGGGAAACCCATGC (((.(((....))).))), the folding enthalpy in data set [1] was -29.5 kcal/mol. The Tm in data set [2] came to 47 °C.

As for GATCGCTCCCGCGATC ((((((....)))))), in data set [1], the folding enthalpy was -34.3 kcal/mol. Further, in data set [2], the Tm was 67.8 °C.

Take GGTAGGGGAAACCTTACC ((((.((....)).)))): in data set [1], the folding enthalpy was -30.5 kcal/mol. Moreover, the Tm in data set [2] was 44.1 °C.

As for GATAGAGGAAACTCTACC (.(((((....))))).), in data set [1], the folding enthalpy is -12.6 kcal/mol. Also, in data set [2], the Tm was 23.5 °C.

In the case of CGCGGAAGGTCCGCG ((((((...)))))), the folding enthalpy in data set [1] was -27.1 kcal/mol. Further, the Tm in data set [2] is 69.2 °C.

As for GCATATCGAAAGATTTGC (((.(((....))).))), the folding enthalpy in data set [1] is -37 kcal/mol. Moreover, the Tm in data set [2] came out at 46.8 °C.

Consider GCCCAGCGAAAGCCCGGC (((..((....))..))), for which the folding enthalpy in data set [1] was -15.6 kcal/mol. In addition, the Tm in data set [2] came to 47.1 °C.

Turning to GGTCTACGAAAGTATACC (((.(((....))).))), the folding enthalpy in data set [1] was -35.5 kcal/mol. In data set [2], the Tm is 42.2 °C.

Regarding GCCCACGAAAGTGCTGGC ((((((....)))..))), the folding enthalpy in data set [1] was -18.9 kcal/mol. For the same sequence, in data set [2], the Tm was 47.4 °C.

For the sequence GGCATCGAAAGATATGCC ((((((....)))..))), the folding enthalpy in data set [1] was -28.1 kcal/mol. In addition, the Tm in data set [2] was 47.5 °C.

Consider GATCAACCGATTGATC ((((((....)))))), for which the folding enthalpy in data set [1] was -32.6 kcal/mol. Besides, the Tm in data set [2] was determined as 41.5 °C.

As for GGTAGGGGAAACTCTACC (((((.(....).))))), the folding enthalpy in data set [1] was -37.4 kcal/mol. Moreover, the Tm in data set [2] was determined as 46 °C.

For the sequence GGTCCCGGAAACGAGACC ((((.((....)).)))), the folding enthalpy in data set [1] is -32 kcal/mol. Also, the Tm in data set [2] came out at 49.6 °C.

As for GCTATGGGAAACCATGGC ((.((((....)))).)), the folding enthalpy in data set [1] is -41 kcal/mol. Also, the Tm in data set [2] is 50.9 °C.

On to GGTTGCGAAAGCACCACC ((((((....)))..))), for which the folding enthalpy in data set [1] was -11.6 kcal/mol. Also, the Tm in data set [2] stood at 45.1 °C.

As for GACACAGGAAACTGTATC ((.((((....)))).)), in data set [1], the folding enthalpy is -14.1 kcal/mol. The Tm in data set [2] was found to be 28.3 °C.

For GCTATACGAAAGTAGAGC (((.(((....))).))), the folding enthalpy in data set [1] is -38.3 kcal/mol. Besides, in data set [2], the Tm worked out at 53.4 °C.

As for AAGTGGAAACACTT (((((....))))), the folding enthalpy in data set [1] was -19.6 kcal/mol. In addition, the Tm in data set [2] was determined as 42 °C.

Consider CGCTCGGAAACGATCGCG ((((((....)))..))), for which the folding enthalpy in data set [1] was -24.2 kcal/mol. Besides, the Tm in data set [2] is 40.2 °C.

For the sequence GATCAGGCAACTGATC ((((((....)))))), in data set [1], the folding enthalpy is -37.6 kcal/mol. Besides, the Tm in data set [2] came to 60.6 °C.

As to GGGCGGCGAAAGCCACCC (((.(((....))).))), the folding enthalpy in data set [1] was -26.3 kcal/mol. Besides, the Tm in data set [2] was determined as 67.3 °C.

For the sequence GCTGACGAAAGTCAGAGC ((((((....)))..))), the folding enthalpy in data set [1] is -13.4 kcal/mol. In data set [2], the Tm came out at 55.8 °C.

As for GGTAATGGAAACATCACC (((.(((....))).))), the folding enthalpy in data set [1] was -18.2 kcal/mol. The Tm in data set [2] worked out at 30.7 °C.

GATCTGGTTACAGATC ((((((....)))))): the folding enthalpy in data set [1] is -40.1 kcal/mol. The Tm in data set [2] is 59.1 °C.

With GCCGCACGAAAGTGGGC (((.(((....)))))), the folding enthalpy in data set [1] was -20.9 kcal/mol. Moreover, the Tm in data set [2] turned out to be 62.8 °C.

Turning to GATCCAGCAGTGGATC ((((((....)))))), the folding enthalpy in data set [1] was -41.1 kcal/mol. Also, the Tm in data set [2] was 52.7 °C.

Turning to GCGATCACGAAAGTGCGC (((..(((....)))))), the folding enthalpy in data set [1] is -20.9 kcal/mol. Moreover, the Tm in data set [2] turned out to be 48.7 °C.

With GGGCCCGAAAGGGTACCC ((((((....)))..))), the folding enthalpy in data set [1] was -15.1 kcal/mol. The Tm in data set [2] worked out at 57.3 °C.

On to GGCGACGGAAACGCCACC ((.(.((....)).).)), for which the folding enthalpy in data set [1] is -16.9 kcal/mol. Further, the Tm in data set [2] came out at 46 °C.

With GATCTCAGGTGAGATC ((((((....)))))), the folding enthalpy in data set [1] is -32.2 kcal/mol. For the same sequence, the Tm in data set [2] came to 53.6 °C.

For the sequence GCTTTAGGAAACTAAAGC (((((((....))))))), the folding enthalpy in data set [1] is -39.1 kcal/mol. The Tm in data set [2] stood at 54.4 °C.

With GCTGCGCGAAAGCCCGGC ((.(.((....)).).)), the folding enthalpy in data set [1] is -17.5 kcal/mol. Besides, in data set [2], the Tm turned out to be 44.1 °C.

As to GATCACCACGTGATC ((((((...)))))), the folding enthalpy in data set [1] was -38.5 kcal/mol. In addition, in data set [2], the Tm amounted to 58.9 °C.

Turning to GATCCCTTCCGGGATC ((((((....)))))), the folding enthalpy in data set [1] was -35.3 kcal/mol. The Tm in data set [2] came out at 59.5 °C.

As to GGTTTAGGAAACTAAACC (((((((....))))))), the folding enthalpy in data set [1] is -54.6 kcal/mol. The Tm in data set [2] is 54.2 °C.

As to GGAATACGAAAGTAGTCC (((.(((....))).))), the folding enthalpy in data set [1] was -33.9 kcal/mol. Further, in data set [2], the Tm is 51.8 °C.

With GGGTGAGAAATCACCC ((((((....)))))), the folding enthalpy in data set [1] is -37.1 kcal/mol. Moreover, the Tm in data set [2] was found to be 61.6 °C.
